Assay outcomes as filed in PubChem.
CRFR2-BP ag – CRF-BP/CRF-R2 complex agonism. HEK293 CRF-R2/CRF-BP, calcium dye fluorescence (FLIPR); percent of saturating CRF peptide response. activation, % at 13.2 µM. 350,000 tested, 0.46% active. AID 588473;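 active means activation of at least 50%, plus an integration ratio under a set limit after plate pattern correction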;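 further: plate controls were neutral control wells without compound for no effect and CRF at EC100 for full effect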
CRFBP-R2 block – antagonists of CRF-binding protein/CRF-R2 receptor complex. 350,000 tested, 0.59% active. HEK293 CRF-R2/CRF-BP, CRF-induced calcium fluorescence. inhibition, % at 11.8 µM;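 active means inhibition of the ligand-induced calcium signal above about 50% at the single tested concentration, limit read from the data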
Tn6 DDE FP – DD(E)-Tn6 binding inhibition, primary FP screen. Fibrin DD(E) TRITC-Tn6 fluorescence polarization displacement. inhibition, % at 8.3 µM. 370,000 tested, 0.21% active. AID 720509;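 active means inhibition above a per-campaign cutoff: mean of compounds within control limits plus 3 SD, cut at about 15% in these data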;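 further: 0% = median of all compound wells on the plate and 100% = blocking peptide control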
KLK7 zymogen act – activators of human kallikrein-7 zymogen; purified proKLK7, EDANS-DABCYL substrate fluorescence; 100% is mature enzyme control, 0% vehicle; 370,000 tested, 0.9% active; P49862; activation, % at 7 µM;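 active means activation above the mean of all tested compounds plus 3 SD, computed per campaign excluding outliers beyond control limits, cut at about 13% in these data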
CendR NRP1 mod – modulators of CendR peptide binding to human neuropilin-1 | O14786 | FAM-RPARPAR peptide binding to NRP-1, fluorescence polarization | inhibition, % at 25 µM | 360,000 tested, 0.85% active | AID 602438;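 active means inhibition or corrected inhibition above about 18%, plus a signal ratio from 0.5 to 1.5, limit read from the data, passing the limit was not always enough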
Tn7 DDE FP – disrupts Tn7 cyclic peptide binding to fibrin D-Dimer-E complex; FP displacement of FITC-Tn7 peptide from fibrin DD(E); 0% = median of compound wells per plate; inhibition, % at 8.3 µM; P02675; AID 720508; 370,000 tested, 0.13% active;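 active means inhibition above the mean of compounds falling within the control limits plus 3 SD of them, cut at about 14% in these data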;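 further: 0% = plate median of compound wells and 100% = 10 µM Aha-Tn7 peptide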
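System: human fibrin DD(E); quantity: Fibrin-DD(E) at 2 µM final; also added: fluorescent Tn7 probe at 0.1 µM; compound dosing: single nominal test concentration of 8.3 µM per compound; schedule: 10 min preincubation, 3 h with tracer, room temperature; detection: fluorescence polarization of the labelled Tn7 tracer; repeats: one replicate per compound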
Tn6 DDE ctr – DD(E)-Tn6 binding inhibition, counter-screen; Fibrin DD(E), TRITC-Tn6 fluorescence polarization displacement; 0% = median of compound wells, not DMSO; shares compounds with Tn6 DDE FP; 680 tested, 2% active; AID 720621; inhibition, % at 8.3 µM;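 active means inhibition above the mean of test compounds lying between the control limits plus 3 SD of those, cut at about 14% in these data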;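 further: 0% = median of compound wells and 100% = wells with Aha-Tn7 blocking peptide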
DDE Tn6 confirm – DD(E)-Tn6 binding inhibition, FP confirmation; shares compounds with Tn6 DDE FP; FP displacement of TRITC-Tn6 peptide from DD(E); 0% = per-plate median of test wells; inhibition, % at 8.3 µM; 680 tested, 10% active; AID 720631;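 active means inhibition above the mean of compounds lying within the control limits plus 3 SD, cut at about 16% in these data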;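 further: 100% = high control wells holding a competing inhibitor peptide at 10 µM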
Numbers without * were called inactive; / = no result given; + = active, no number. Shown are actives, neighbours in structure and some others; about 2.9% of the full set was active somewhere.

SMILES | CRFR2-BP ag | CRFBP-R2 block | Tn6 DDE FP | KLK7 zymogen act | CendR NRP1 mod | Tn7 DDE FP | Tn6 DDE ctr | DDE Tn6 confirm
O=C(NNC1=C(C(=O)C(F)(F)F)CCC1)c1cccc(O)c1 | 0 | 36 | -7 | 0 | -10 | 1 | / | /
COc1ccc(NC(=O)N(C)C[C@H]2OCc3cnnn3CCCC(=O)N([C@H](C)CO)C[C@@H]2C)c(OC)c1 | / | / | 9 | 0 | / | 11 | / | /
Cc1ccccc1C(=O)NN1C(=O)CSC1=S | 0 | 7 | -3 | 0 | 0 | -7 | / | /
CC1=C[C@]2(C[N+](Cc3ccccc3)=C(N)N2)n2c(=O)n(-c3ccccc3)c(=O)n2C1 | / | / | 5 | 0 | / | 2 | / | /
O=C(CC1(O)C(=O)Nc2ccccc21)c1ccccc1O (stereo not drawn) | 1 | 5 | -1 | -1 | 6 | 5 | / | /
Cc1cc(O)ccc1N=Cc1c(C(F)(F)F)[nH][nH]c1=O | 0 | -13 | 77* | 0 | -2 | 4 | -5 | 0
O=C(Nc1cccc([N+](=O)[O-])c1)c1ccc([N+](=O)[O-])o1 | -2 | -1 | 18* | 0 | 5 | -2 | 2 | 1
Cc1cc(O)ccc1N/C=C1\CCCC1=O | 0 | -13 | 30* | -1 | -17 | -1 | 3 | -2
O=C(Nc1ccccc1C(F)(F)F)O[C@@H]1CC[C@@]23CCCN2C(=O)CCC[C@H]3C1 | / | / | 3 | / | / | 0 | / | /
CCCn1c(NC(=O)c2ccccc2)nc(Cc2ccccc2)c1Cc1ccccc1 | / | / | 0 | -3 | / | 6 | / | /
Cc1cccc(NC(=O)c2nc[nH]c2C(=O)N[C@@H](Cc2ccccc2)C(=O)OC(C)(C)C)c1 | 0 | 5 | -5 | -5 | -2 | 1 | / | /
NC(CCc1ccccc1)c1csc(NC(=O)Nc2cccc(C(F)(F)F)c2)n1 (stereo not drawn) | / | / | -4 | 0 | 6 | 1 | / | /
CC(=O)N1CCN(C(=O)CCNS(=O)(=O)c2ccc(Br)cc2)CC1 | -2 | 9 | 18* | 0 | 0 | 0 | 0 | -4
c1ccc(C(c2ccccc2)N2CCN(Cc3nc(-c4cnccn4)no3)CC2)cc1 | -1 | -2 | 2 | 0 | -1 | -5 | / | /
CCN1/C(=C/C=C/c2oc3ccc(-c4ccccc4)cc3[n+]2CC)Oc2ccc(-c3ccccc3)cc21 | 227* | -171 | + | 0 | 135 | -6 | 53* | 93*
CSc1ccccc1NC(=O)c1cc(-c2ccc3c(c2)OCO3)on1 | 2 | -2 | -5 | -1 | -5 | -2 | / | /
COCCN(CC1CCCN(C2Cc3ccccc3C2)C1)C(=O)c1ccc(C(C)=O)cc1 (stereo not drawn) | 1 | -22 | 16* | 1 | 4 | 5 | -2 | -3
COCCN(CCOC)C(=O)c1cc2c(=O)n3ccccc3nc2s1 | 13 | -3 | 0 | 9 | -6 | 0 | / | /
COc1cc(CNC2CCCCCCC2)cc(Cl)c1OC | 5 | -27 | 17* | 0 | 6 | 7 | -4 | -6
Nc1nc2c(ncn2[C@@H]2O[C@H](C(=O)N[C@@H](Cc3ccccc3)C(=O)NCC3CCCCC3)[C@@H](O)[C@H]2O)c(=O)[nH]1 | / | / | 5 | 1 | / | 6 | / | /
COc1ccc2c(c1)N[C@@](CCN1C(=O)c3ccccc3C1=O)(c1[nH]c3ccccc3c1CCN1C(=O)c3ccccc3C1=O)C2=O | / | / | -3 | / | / | 6 | / | /
COCC(=O)NCc1ccc2c(c1)cc(C)n2C | 1 | 9 | 21* | 0 | -1 | 3 | 1 | 0
O=C1NC[C@@H](c2ccccc2)OC(=O)[C@@H](Cc2ccc(F)cc2)CC/C=C/C[C@@H]1CC(=O)N(CCO)Cc1ccccc1 | 0 | 3 | 16* | 0 | 31* | 8 | 7 | 0
N#CC(C#N)=c1ccc2c(c1)NC1(CCCCC1)N=2 | -7 | 28 | 42* | 0 | 6 | 4 | 11 | 34*
CCN(CC)c1ccc(/C=N/n2nnnc2N)c(O)c1 | -3 | 4 | 18* | -4 | -29 | 1 | 3 | 3
SMILES | CRFR2-BP ag | CRFBP-R2 block | Tn6 DDE FP | KLK7 zymogen act | CendR NRP1 mod | Tn7 DDE FP | Tn6 DDE ctr | DDE Tn6 confirm
COC(=O)Nc1c(-c2ccccc2)nc2ccc(Cl)cn12 | 3 | -8 | 8 | 2 | 3 | 0 | / | /
COCCn1c(C)cc(C2=NNC(=Nc3ccccc3)SC2)c1C | 0 | -12 | 17* | 1 | -6 | -1 | 6 | -7
C[C@H](CO)N1C[C@H](C)[C@@H](CN(C)S(=O)(=O)c2cccs2)Oc2ccc(NC(=O)Nc3ccc(C(F)(F)F)cc3)cc2C1=O | 1 | 1 | 51* | 1 | -14 | 10 | 2 | 1
CCN(Cc1ccncc1)C(=O)C(CO)c1ccccc1 (stereo not drawn) | -3 | 11 | 20* | 0 | -6 | 3 | 3 | -8
Oc1ccc(C[C@H]2CNC(=S)N2C[C@H]2CCCN2C[C@H](Cc2ccccc2)N2C[C@H](Cc3ccc(O)cc3)N(CCc3ccccc3)C2=S)cc1 | / | / | 17* | 0 | 12 | 3 | -2 | -10
CCOc1ccc(CCN2C(=S)N([C@@H](Cc3ccc(O)cc3)CN3CCC[C@@H]3CN3C(=S)NC[C@@H]3CC(C)C)C[C@@H]2Cc2ccc(O)cc2)cc1 | / | / | 16* | 0 | 15 | 0 | 0 | -6
Cc1occc1C(=O)N1CCCC(Nc2ccc(F)cc2)C1 (stereo not drawn) | 0 | -3 | -4 | 1 | 6 | 1 | / | /
Cc1onc(-c2ccccc2Cl)c1C(=O)NCc1ccc2c(c1)cc(C)n2C | 5 | 10 | 22* | 0 | 16 | -2 | 3 | 1
CC(C)(C)c1ccc(-c2nnc(SCC(=O)c3ccc4ccccc4c3)n2-c2ccc(Cl)cc2)cc1 | / | / | -5 | 0 | / | 7 | / | /
CSc1nc2n(n1)C(c1cccs1)C1=C(CCCC1=O)N2 (stereo not drawn) | 0 | 2 | -4 | -20 | -5 | 3 | / | /
